The values below come from ChEMBL document CHEMBL1773014, “Cytotoxic pentacyclic and tetracyclic aromatic sesquiterpenes from Phomopsis archeri” (J Nat Prod, 2011).

Structures are written as SMILES. Values after ≈ are worked out from the molar mass of the structure shown. Bounds are passed on as bounds.

Assay [1] can be described thus: Cytotoxicity against human KKU-M213 cells by sulforhodamine B assay. The class given is functional, cell-based. (In general: Sulforhodamine B stains cellular protein and so reports cell mass.)
A short description of assay [2]: Cytotoxicity against human KKU-M214 cells by sulforhodamine B assay. The class given is functional, cell-based.
Assay [3] in a line: Cytotoxicity against human KKU100 cells by sulforhodamine B assay. The class given is functional, cell-based.
Assay [4] is described as follows: Cytotoxicity against human KKU-M156 cells by sulforhodamine B assay. The class given is functional, cell-based.
Assay [5] in a line: Cytotoxicity against human KKU-M139 cells by sulforhodamine B assay. Type of assay: functional, cell-based.
The subject of assay [6] is Mycobacterium tuberculosis. Nature of the assay: Antimycobacterial activity against Mycobacterium tuberculosis H37Ra by microplate alamar blue assay. Type of assay: functional.
The subject of a further assay is KB. Nature of the assay: Cytotoxicity against human KB cells by sulforhodamine B assay. Type of assay: functional, cell-based.
In the next assay the test system is Plasmodium falciparum. Nature of the assay: Antimalarial activity against multidrug-resistant Plasmodium falciparum K1 assessed as reduction in uptake of [3H]-hypoxanthine by microculture radioisotope technique. Type of assay: functional, organism-based. An outline of the steps: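 P. falciparum K1 (multidrug-resistant) cultured by the Trager–Jensen method and tested in vitro by microculture radioisotope technique. Parasite growth read as [3H]-hypoxanthine uptake. IC50 taken as the concentration giving 50% reduction in growth. Dihydroartemisinin served as the reference standard.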

Usually IC50 stands for the midpoint of a concentration-inhibition curve. For the compound `Cc1cc(O)c2c(c1C=O)O[C@@]1(C)CC[C@H]3C(C)(C)C(=O)CC[C@]3(C)[C@H]1C2` [PHOMOARCHERIN C], the half-maximal inhibitory concentration (IC50) was found to be 15.4 µg/mL (≈ 41.6 µM) in assay [1]; 18.8 µg/mL (≈ 50.7 µM) in assay [2]; 8.9 µg/mL (≈ 24 µM) in assay [3]; 18 µg/mL (≈ 48.6 µM) in assay [4]; 8.9 µg/mL (≈ 24 µM) in assay [5].
As a reminder, the MIC is the lowest concentration found to suppress growth. Consider `NNC(=O)c1ccncc1` [ISONIAZID], for which, in assay [6], the MIC stood at 0.23 µg/mL (≈ 1.68 µM).
In the case of `Cc1c2ccncc2c(C)c2c1[nH]c1ccccc12` [ELLIPTECINE], the figures for the IC50 (in assay [1]; in assay [2]; in the assay with KB) were 0.3 µg/mL (≈ 1.22 µM), 0.21 µg/mL (≈ 0.853 µM) and 0.19 µg/mL (≈ 0.771 µM), respectively.
With `C[C@H]1[C@@H](O)O[C@@H]2O[C@@]3(C)CC[C@H]4[C@H](C)CC[C@@H]1[C@@]24OO3` [ARTENIMOL], in the assay with Plasmodium falciparum, the IC50 turned out to be 4.4 nM.
As to `CC(=O)O[C@H]1CC[C@]2(C)[C@H]3Cc4c(O)cc5c(c4O[C@@]3(C)CC[C@H]2C1(C)C)COC5=O` [KAMPANOL A], the IC50 in assay [1] was 19.6 µg/mL (≈ 45.7 µM); in assay [2], over 20 µg/mL; in assay [3], over 20 µg/mL; in assay [4], over 20 µg/mL; in assay [5], over 20 µg/mL.
For the compound `CC1(C)C(=O)CC[C@]2(C)[C@H]3Cc4c(O)cc5c(c4O[C@@]3(C)CC[C@@H]12)COC5=O` [PHOMOARCHERIN B], the MIC in assay [6] was found to be 50 µg/mL (≈ 130 µM). The half-maximal inhibitory concentration (IC50) in assay [1] is over 20 µg/mL; in assay [2], 5 µg/mL (≈ 13 µM); in assay [3], 8 µg/mL (≈ 20.8 µM); in the assay on Plasmodium falciparum, 0.79 µg/mL; in assay [4] it was 2 µg/mL (≈ 5.2 µM); in assay [5] it was 0.1 µg/mL (≈ 0.26 µM). For the same compound, the IC50 in the assay with KB is 9.4 µg/mL (≈ 24.4 µM).
`CC1(C)[C@@H](O)CC[C@]2(C)[C@H]3Cc4c(O)cc5c(c4O[C@@]3(C)CC[C@@H]12)COC5=O` [PHOMOARCHERIN A] yielded an MIC in assay [6] of over 200 µg/mL. In addition, the IC50 was 16.6 µg/mL (≈ 43 µM) in assay [1]; over 20 µg/mL in assay [2]; over 20 µg/mL in assay [3]; over 20 µg/mL in the assay on Plasmodium falciparum; over 20 µg/mL in assay [4]; over 20 µg/mL in assay [5]. This compound also gave an IC50 in the assay with KB of 42.1 µg/mL (≈ 109 µM).
